# Experimental data from PubChem BioAssay AID638 (SRMLSC, 2007).
# About 65 (5%) of roughly 1,300 compounds were called active.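 The calls were made as follows: active = growth inhibition reaching a set limit at one or more tested doses; inactive = the rest.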 For the sample, actives were picked, then their nearest neighbours and some compounds at random. Measured potencies and affinities stand elsewhere.
# Test: wild-type E. coli BW25113 antibacterial activity – OD615, dose response (AID 638)
# Conditions: at 100 µM (top of the series)
# Method in brief: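 Assay system: E. coli BW25113 wild type. Doses: compound concentration series. Timing: 20 h compound exposure, 37 °C. Technique: OD615 absorbance. Medium: LB broth containing kanamycin at 50 µg/mL. Benchmarks: chloramphenicol at 30 µM final as inhibition control. Measure: IC50 from 4-parameter logistic, bounds fixed 0–100%.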
row,SMILES,growth inhibition
1,Clc1ccc(COC(Cn2ccnc2)c2ccc(Cl)cc2Cl)c(Cl)c1 (stereo not given),10.9% (active)
2,CCC(=Nc1ccc(OC)cc1OC)c1c(O)n(C2CCCCC2)c(=O)[nH]c1=O,-2.11% (inactive)
3,Clc1ccc(COC(Cn2ccnc2)c2ccc(Cl)cc2Cl)cc1 (stereo not given),4.14% (inactive)
4,Cc1nn(-c2ccccc2)c(Cl)c1C1C(C#N)=C(N)Oc2c1c(=O)oc1ccccc21 (stereo not given),3.35% (inactive)
5,CN(C)C1(c2nnnn2CCOC(=O)Nc2ccc(Cl)cc2)CCCCC1,4.48% (inactive)
